PubChem BioAssay AID651950 (The Scripps Research Institute Molecular Screening Center, 2012)
A number with no mark means an inactive call. Activity calls are given as the source filed them. The rule behind the calls is not given here.

Experiment: Hsp70 transcriptional activators, SAR follow-up, cell-based, HeLa, Hsp70 promoter luciferase, luminescence (AID 651950)
Details: HeLa hsp70.1pr-luc reporter; at 99 µM (top of the series)
Procedure, shortened: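 detection: luciferase luminescence; read-out: % activation relative to DMSO and MG132 controls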

Which activation does the source give for `O=C1NC(=O)C(=C/C=C/c2ccco2)C(=O)N1` here?
The activation was -0.7% (active).

Which activation does the source give for `C=CCN1C(=O)NC(=O)/C(=C/C=C/c2ccccc2)C1=O` here?
Its activation is -1.7% (active).

For `CN(C)c1ccc(/C=C/C=C2C(=O)NC(=O)NC2=O)cc1`, which activation is on record?
Its activation is 0.4%.

For `O=C1NC(=O)C(=C/C=C/c2ccc(Br)cc2)C(=O)N1`, which activation is on record?
Its activation is -0.8% (active).

Which activation does the source give for `COc1ccc(/C=C/C=C2C(=O)NC(=O)NC2=O)cc1` here?
Its activation is -1.7% (active).

For `O=C1NC(=O)N(Cc2ccccc2)C(=O)/C1=C/C=C/c1ccccc1`, which activation is on record?
The activation was -1.2% (active).

For `O=C1NC(=O)C(=C/C=C/c2ccc(Cl)cc2)C(=O)N1`, which activation is on record?
Its activation is -1.1% (active).

Which activation does the source give for `O=C1NC(=O)C(=C/C=C/c2ccc([N+](=O)[O-])cc2)C(=O)N1` here?
The activation was -1.1% (active).

Which activation does the source give for `O=C1NC(=O)C(=C/C=C/c2cccnc2)C(=O)N1` here?
The activation was 22.5%.
